According to ChEMBL document CHEMBL4387708, “Enhancement of Benzothiazoles as Pteridine Reductase-1 Inhibitors for the Treatment of Trypanosomatidic Infections” (J Med Chem, 2019):
One block for each compound: values may come before it.

Experiments:
Trypanosoma cruzi = assay: Growth inhibition of trypomastigote form of Trypanosoma cruzi Y infected in human U2OS cells at 50 uM measured after 72 hrs by DRAQ5 DNA dye based confocal microscopic analysis relative to control; assay type: organism-based; conditions: for growth inhibition (GI): trypanosoma cruzi, 50 µM; for inhibition at 50 µM: Trypanosoma cruzi, Y, U2OS, read-out: GI
Leishmania infantum = assay: Growth inhibition of luciferase expressing Leishmania infantum axenic amastigotes infected in human THP1 cells at 10 uM measured after 72 hrs by steady-glo luminescence assay relative to control; assay type: organism-based; conditions: for growth inhibition (GI): leishmania infantum, 72 h, 10 µM; for inhibition at 10 µM: Leishmania infantum, THP-1, 72 h, read-out: GI
Pteridine reductase 1 = target: T1, Pteridine reductase 1 (Leishmania major, UniProt Q01782); assay: Inhibition of Leishmania major pteridine reductase 1 using di-hydrobiopterine as substrate in presence of NADPH; conditions: read-out: IC50
T1 sequence (Q01782 whole entry): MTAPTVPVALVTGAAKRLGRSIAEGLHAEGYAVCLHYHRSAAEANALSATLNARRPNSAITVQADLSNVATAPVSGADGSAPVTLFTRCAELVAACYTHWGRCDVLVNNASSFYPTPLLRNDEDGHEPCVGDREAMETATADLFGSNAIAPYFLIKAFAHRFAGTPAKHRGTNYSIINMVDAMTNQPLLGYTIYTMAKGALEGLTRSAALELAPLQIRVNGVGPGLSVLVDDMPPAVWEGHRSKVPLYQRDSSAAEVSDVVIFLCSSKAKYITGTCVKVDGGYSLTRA
How it was run: (§1)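 Photometric PTR1 assay with NADPH and dihydrobiopterin substrate. H₄B formation is coupled non-enzymatically to cytochrome c reduction, read as signal increase at 550 nm.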

[1] = Inhibition of N-terminal His-tagged Trypanosoma brucei pteridine reductase 1 using di-hydrobiopterine as substrate measured at 1 min interval for 50 mins in presence of NADPH; how it was run: as §1
Trypanosoma brucei [2] = assay: Inhibition of N-terminal His-tagged Trypanosoma brucei pteridine reductase 1 at 50 uM using di-hydrobiopterine as substrate measured at 1 min interval for 50 mins in presence of NADPH relative to control; how it was run: as §1
[3] = target: T2, Pteridine reductase 1 (Leishmania major) (UniProt Q01782); assay: Inhibition of Leishmania major pteridine reductase 1 at 50 uM using di-hydrobiopterine as substrate in presence of NADPH relative to control; how it was run: as §1
T2 sequence (whole entry): T1 sequence (Q01782 whole entry)

Trypanosoma brucei [4] = assay: Growth inhibition of Trypanosoma brucei bloodstream forms at 10 uM measured after 72 hrs by resazurin-based fluorescence assay relative to control; assay type: organism-based; conditions: for inhibition at 10 µM: Trypanosoma brucei, read-out: GI
[5] = target: Voltage-gated inwardly rectifying potassium channel KCNH2 (Homo sapiens, UniProt Q12809); assay: Displacement of Tracer Red from human ERG by fluorescence polarization assay
Cytochrome P450 1A2 = target: T3, Cytochrome P450 1A2 (Homo sapiens, UniProt P05177); assay: Inhibition of human CYP1A2 expressed in baculovirus infected insect cells using beetle D-luciferin as substrate preincubated for 30 mins followed by NADPH addition and measured after 30 mins by CYP450-Glo assay
T3 sequence (P05177 whole entry): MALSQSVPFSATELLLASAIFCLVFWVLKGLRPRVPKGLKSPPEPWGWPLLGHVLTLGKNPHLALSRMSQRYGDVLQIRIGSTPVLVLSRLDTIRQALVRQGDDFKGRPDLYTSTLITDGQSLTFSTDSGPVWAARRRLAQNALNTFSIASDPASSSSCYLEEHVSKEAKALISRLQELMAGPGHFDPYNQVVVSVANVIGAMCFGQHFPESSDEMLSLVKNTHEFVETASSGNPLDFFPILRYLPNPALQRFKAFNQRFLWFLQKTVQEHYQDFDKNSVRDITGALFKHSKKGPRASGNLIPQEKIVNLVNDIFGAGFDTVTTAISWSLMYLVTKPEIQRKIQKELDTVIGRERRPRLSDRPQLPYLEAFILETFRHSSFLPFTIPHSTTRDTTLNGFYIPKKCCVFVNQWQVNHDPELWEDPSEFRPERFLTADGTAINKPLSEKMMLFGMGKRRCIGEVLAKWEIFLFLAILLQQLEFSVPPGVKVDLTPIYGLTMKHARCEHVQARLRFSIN

[6] = Cytotoxicity against human A549 cells after 48 hrs by Celltiter-glo assay; assay type: cell-based
[7] = Cytotoxicity against human THP1 cells after 72 hrs by MTT assay; assay type: cell-based, THP-1; conditions: read-out: NOAEL
[8] = Cytotoxicity against human U2OS cells assessed as reduction in cell number; assay type: cell-based
[9] = Mitochondrial toxicity in human 786-O cells measured after 6 hrs by MitoTracker Red chloromethyl-X-rosamine based assay; assay type: cell-based, 786-0
Cytochrome P450 2C9 = Cytochrome P450 2C9 (Homo sapiens, UniProt P11712); assay: Inhibition of human CYP2C9 expressed in baculovirus infected insect cells using beetle D-luciferin as substrate preincubated for 30 mins followed by NADPH addition and measured after 30 mins by CYP450-Glo assay
Cytochrome P450 2C19 = Cytochrome P450 2C19 (Homo sapiens, UniProt P33261); assay: Inhibition of human CYP2C19 expressed in baculovirus infected insect cells using beetle D-luciferin as substrate preincubated for 30 mins followed by NADPH addition and measured after 30 mins by CYP450-Glo assay
Cytochrome P450 2D6 = Cytochrome P450 2D6 (Homo sapiens, UniProt P10635); assay: Inhibition of human CYP2D6 expressed in baculovirus infected insect cells using beetle D-luciferin as substrate preincubated for 30 mins followed by NADPH addition and measured after 30 mins by CYP450-Glo assay
Cytochrome P450 3A4 = Cytochrome P450 3A4 (Homo sapiens, UniProt P08684); assay: Inhibition of human CYP3A4 expressed in baculovirus infected insect cells using beetle D-luciferin as substrate preincubated for 30 mins followed by NADPH addition and measured after 30 mins by CYP450-Glo assay
[10] = Selectivity ratio of IC50 for Leishmania major pteridine reductase 1 to IC50 for N-terminal His-tagged Trypanosoma brucei pteridine reductase 1

Sequence of Cytochrome P450 2D6 (P10635 whole entry): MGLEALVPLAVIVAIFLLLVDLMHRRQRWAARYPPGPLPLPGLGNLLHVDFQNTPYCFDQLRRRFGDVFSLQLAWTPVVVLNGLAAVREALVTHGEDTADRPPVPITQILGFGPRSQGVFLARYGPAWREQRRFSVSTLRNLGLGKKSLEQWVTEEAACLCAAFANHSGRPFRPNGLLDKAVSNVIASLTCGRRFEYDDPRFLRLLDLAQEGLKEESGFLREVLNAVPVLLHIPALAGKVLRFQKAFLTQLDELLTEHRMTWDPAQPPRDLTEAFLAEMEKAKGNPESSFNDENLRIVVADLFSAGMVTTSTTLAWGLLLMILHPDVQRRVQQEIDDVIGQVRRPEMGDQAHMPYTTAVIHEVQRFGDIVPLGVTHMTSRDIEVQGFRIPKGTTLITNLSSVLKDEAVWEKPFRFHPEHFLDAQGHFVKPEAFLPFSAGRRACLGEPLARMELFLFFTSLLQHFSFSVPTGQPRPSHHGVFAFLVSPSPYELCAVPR
Sequence of Cytochrome P450 2C9 (P11712 whole entry): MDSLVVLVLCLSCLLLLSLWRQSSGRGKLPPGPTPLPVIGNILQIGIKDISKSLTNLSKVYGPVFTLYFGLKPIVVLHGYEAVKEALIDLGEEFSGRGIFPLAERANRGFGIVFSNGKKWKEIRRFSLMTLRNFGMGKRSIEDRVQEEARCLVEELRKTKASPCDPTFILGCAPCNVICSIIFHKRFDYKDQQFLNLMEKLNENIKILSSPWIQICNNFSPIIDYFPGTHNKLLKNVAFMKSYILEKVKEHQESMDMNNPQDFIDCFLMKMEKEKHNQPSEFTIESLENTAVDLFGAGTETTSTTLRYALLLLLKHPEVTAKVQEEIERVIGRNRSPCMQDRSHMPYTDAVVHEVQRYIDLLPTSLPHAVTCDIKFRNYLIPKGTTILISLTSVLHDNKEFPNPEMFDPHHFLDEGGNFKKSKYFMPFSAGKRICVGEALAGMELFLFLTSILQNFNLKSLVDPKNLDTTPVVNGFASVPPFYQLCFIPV
Sequence of Cytochrome P450 2C19 (P33261 whole entry): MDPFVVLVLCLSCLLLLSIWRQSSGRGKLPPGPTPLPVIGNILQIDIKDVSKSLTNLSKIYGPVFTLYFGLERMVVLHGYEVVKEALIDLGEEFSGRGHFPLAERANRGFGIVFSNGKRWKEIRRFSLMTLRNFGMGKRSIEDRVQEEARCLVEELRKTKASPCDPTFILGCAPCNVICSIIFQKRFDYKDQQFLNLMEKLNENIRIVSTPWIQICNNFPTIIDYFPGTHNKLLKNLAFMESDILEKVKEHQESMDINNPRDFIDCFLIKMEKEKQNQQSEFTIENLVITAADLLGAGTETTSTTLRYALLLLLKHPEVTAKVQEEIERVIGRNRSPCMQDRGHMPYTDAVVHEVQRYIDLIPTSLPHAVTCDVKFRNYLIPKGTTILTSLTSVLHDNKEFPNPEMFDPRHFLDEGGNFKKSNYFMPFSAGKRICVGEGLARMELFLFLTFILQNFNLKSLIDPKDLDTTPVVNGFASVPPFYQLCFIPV
Sequence of Cytochrome P450 3A4 (P08684 whole entry): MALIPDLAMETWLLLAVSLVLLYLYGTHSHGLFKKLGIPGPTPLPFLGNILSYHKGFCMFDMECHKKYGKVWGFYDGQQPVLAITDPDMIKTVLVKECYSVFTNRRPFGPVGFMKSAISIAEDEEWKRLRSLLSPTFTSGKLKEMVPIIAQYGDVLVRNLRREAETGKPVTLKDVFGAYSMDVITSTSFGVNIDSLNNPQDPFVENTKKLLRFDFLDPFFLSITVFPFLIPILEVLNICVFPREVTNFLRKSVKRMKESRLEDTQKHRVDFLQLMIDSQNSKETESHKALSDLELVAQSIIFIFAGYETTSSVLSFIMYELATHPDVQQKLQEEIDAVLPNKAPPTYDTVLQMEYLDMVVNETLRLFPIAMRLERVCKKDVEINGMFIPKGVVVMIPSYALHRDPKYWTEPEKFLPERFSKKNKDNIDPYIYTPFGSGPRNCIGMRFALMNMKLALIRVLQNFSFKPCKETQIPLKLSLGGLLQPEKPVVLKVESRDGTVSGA
Sequence of Voltage-gated inwardly rectifying potassium channel KCNH2 (Q12809 whole entry): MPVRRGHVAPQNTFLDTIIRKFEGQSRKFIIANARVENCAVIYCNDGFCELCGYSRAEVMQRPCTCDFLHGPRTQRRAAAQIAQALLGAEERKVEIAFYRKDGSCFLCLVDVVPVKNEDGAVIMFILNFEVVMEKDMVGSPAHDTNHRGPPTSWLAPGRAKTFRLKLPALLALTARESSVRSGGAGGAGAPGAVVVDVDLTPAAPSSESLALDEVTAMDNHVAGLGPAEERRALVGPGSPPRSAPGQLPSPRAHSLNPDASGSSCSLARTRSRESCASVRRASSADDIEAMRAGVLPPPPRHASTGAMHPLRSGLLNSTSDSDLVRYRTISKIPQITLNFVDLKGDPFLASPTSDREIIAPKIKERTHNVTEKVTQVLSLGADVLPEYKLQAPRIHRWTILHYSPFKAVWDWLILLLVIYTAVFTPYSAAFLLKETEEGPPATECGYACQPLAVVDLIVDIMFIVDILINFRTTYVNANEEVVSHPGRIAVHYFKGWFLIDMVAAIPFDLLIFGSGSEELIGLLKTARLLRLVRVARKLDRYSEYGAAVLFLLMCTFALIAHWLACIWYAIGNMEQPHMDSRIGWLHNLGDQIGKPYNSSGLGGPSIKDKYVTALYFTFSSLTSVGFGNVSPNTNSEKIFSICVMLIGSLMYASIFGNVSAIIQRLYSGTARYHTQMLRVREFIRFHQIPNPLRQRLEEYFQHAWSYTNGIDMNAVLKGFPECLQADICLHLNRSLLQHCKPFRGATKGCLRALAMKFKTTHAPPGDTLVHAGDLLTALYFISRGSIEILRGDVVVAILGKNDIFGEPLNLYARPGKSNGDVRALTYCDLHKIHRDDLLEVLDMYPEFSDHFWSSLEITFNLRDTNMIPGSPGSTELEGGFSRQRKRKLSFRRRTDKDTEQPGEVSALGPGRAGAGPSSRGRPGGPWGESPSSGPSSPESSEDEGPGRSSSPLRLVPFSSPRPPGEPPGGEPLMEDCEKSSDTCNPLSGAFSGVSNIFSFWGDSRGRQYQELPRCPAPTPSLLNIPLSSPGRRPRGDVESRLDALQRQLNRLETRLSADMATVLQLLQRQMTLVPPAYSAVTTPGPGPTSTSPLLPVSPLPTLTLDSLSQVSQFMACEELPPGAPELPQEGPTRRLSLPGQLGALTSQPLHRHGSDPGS

IC50 [1]: 21.8 µM | inhibition (Trypanosoma brucei [2]): > 60% | inhibition [3]: 1.97% | IC50 (Cytochrome P450 1A2): > 25 µM | IC50 (Cytochrome P450 2C9): > 25 µM | IC50 (Cytochrome P450 2C19): > 25 µM | IC50 (Cytochrome P450 2D6): > 25 µM | IC50 (Cytochrome P450 3A4): > 25 µM | Ratio IC50 [10]: 2 to 100
Structure (SMILES): COC(=O)C1CCN(C(=O)c2ccc(CNC(=O)c3ccc4nc(N)sc4c3)cc2)CC1
growth inhibition (GI) (Trypanosoma cruzi): Non-Toxic | growth inhibition (GI) (Leishmania infantum): Non-Toxic | inhibition at 10 µM (Trypanosoma brucei [4]): 24% | IC50 [5]: < 10 µM | GI50 at 48 h [6]: > 25 µM | MNTC at 72 h [7]: > 25 µM | GI50 [8]: > 25 µM | IC50 at 6 h [9]: < 10 µM

IC50 (Pteridine reductase 1): 31.9 µM | IC50 [1]: 3.3 µM | inhibition (Trypanosoma brucei [2]): > 60% | inhibition [3]: > 60% | IC50 (Cytochrome P450 1A2): > 25 µM | IC50 (Cytochrome P450 2D6): > 25 µM | IC50 (Cytochrome P450 3A4): > 25 µM
Structure (SMILES): COC(=O)C1CCN(C(=O)c2ccc(COc3ccc4nc(N)sc4c3)cc2)CC1
inhibition at 50 µM (Trypanosoma cruzi): 27% | growth inhibition (GI) (Leishmania infantum): Non-Toxic | inhibition at 10 µM (Trypanosoma brucei [4]): 52% | IC50 [5]: > 25 µM | GI50 at 48 h [6]: > 25 µM | MNTC at 72 h [7]: 10 to 25 µM | GI50 [8]: > 25 µM | IC50 at 6 h [9]: > 25 µM

IC50 (Pteridine reductase 1): 2.48 µM | inhibition (Trypanosoma brucei [2]): 47.8% | inhibition [3]: > 60% | IC50 (Cytochrome P450 1A2): > 25 µM | IC50 (Cytochrome P450 2C9): > 25 µM | IC50 (Cytochrome P450 2C19): 10 to 25 µM | IC50 (Cytochrome P450 2D6): < 10 µM | IC50 (Cytochrome P450 3A4): < 10 µM | Ratio IC50 [10]: 2 to 100
Structure (SMILES): Nc1nc2c(O)cc(C(=O)NCc3ccccc3)cc2s1
inhibition at 50 µM (Trypanosoma cruzi): 28.8% | inhibition at 10 µM (Leishmania infantum): 11% | inhibition at 10 µM (Trypanosoma brucei [4]): 15% | IC50 [5]: > 25 µM | GI50 at 48 h [6]: > 25 µM | MNTC at 72 h [7]: > 25 µM | GI50 [8]: > 25 µM | IC50 at 6 h [9]: > 25 µM

IC50 [1]: 58.1 µM | inhibition (Trypanosoma brucei [2]): > 60% | inhibition [3]: 24.1% | IC50 (Cytochrome P450 1A2): > 25 µM | IC50 (Cytochrome P450 2C9): > 25 µM | IC50 (Cytochrome P450 2C19): > 25 µM | IC50 (Cytochrome P450 2D6): < 10 µM | IC50 (Cytochrome P450 3A4): 10 to 25 µM | Ratio IC50 [10]: 2 to 100
Structure (SMILES): Nc1nc2ccc(C(=O)N(CCO)Cc3ccccc3)cc2s1
growth inhibition (GI) (Trypanosoma cruzi): Non-Toxic | inhibition at 10 µM (Leishmania infantum): 20% | inhibition at 10 µM (Trypanosoma brucei [4]): 8% | IC50 [5]: > 25 µM | GI50 at 48 h [6]: > 25 µM | MNTC at 72 h [7]: > 25 µM | GI50 [8]: > 25 µM | IC50 at 6 h [9]: > 25 µM

The next lines start with the compound.

Structure (SMILES): Nc1nc2ccc(C(=O)NCc3ccc(C(=O)NCc4ccccc4)cc3)cc2s1
growth inhibition (GI) (Trypanosoma cruzi): Non-Toxic | growth inhibition (GI) (Leishmania infantum): Non-Toxic | IC50 (Pteridine reductase 1): 18.9 µM | IC50 [1]: 6.85 µM | inhibition (Trypanosoma brucei [2]): > 60% | inhibition [3]: > 60% | inhibition at 10 µM (Trypanosoma brucei [4]): 53% | IC50 [5]: > 25 µM | IC50 (Cytochrome P450 1A2): > 25 µM | GI50 at 48 h [6]: > 25 µM | MNTC at 72 h [7]: 10 to 25 µM | GI50 [8]: > 25 µM | IC50 at 6 h [9]: > 25 µM

Structure (SMILES): COC(=O)C1CCN(C(=O)c2ccc(CS(=O)(=O)c3ccc4nc(N)sc4c3)cc2)CC1
growth inhibition (GI) (Trypanosoma cruzi): Non-Toxic | growth inhibition (GI) (Leishmania infantum): Non-Toxic | IC50 (Pteridine reductase 1): 50 µM | IC50 [1]: 24.3 µM | inhibition (Trypanosoma brucei [2]): > 60% | inhibition [3]: > 60% | growth inhibition (GI) (Trypanosoma brucei [4]; trypanosoma brucei, 10 µM): Non-Toxic | IC50 [5]: > 25 µM | IC50 (Cytochrome P450 1A2): > 25 µM | IC50 (Cytochrome P450 2C9): < 10 µM | IC50 (Cytochrome P450 2C19): < 10 µM | IC50 (Cytochrome P450 2D6): < 10 µM | IC50 (Cytochrome P450 3A4): < 10 µM | GI50 at 48 h [6]: > 25 µM | MNTC at 72 h [7]: > 25 µM | GI50 [8]: > 25 µM | IC50 at 6 h [9]: > 25 µM | Ratio IC50 [10]: 2 to 100

Structure (SMILES): CCc1nc(N)nc(N)c1-c1ccc(Cl)cc1 [PYRIMETHAMINE]
IC50 (Pteridine reductase 1): 13.6 µM | IC50 [1]: 0.09 µM
